From ChEMBL document CHEMBL1124035, “1-Amino-substituted 4-methyl-5H-pyrido[4,3-b]indoles (gamma-carbolines) as tricyclic analogues of ellipticines: a new class of antineoplastic agents” (1988)

Assays:
Mus musculus [1] = experiment: Survivors at day 30 when a dose of 5 mg/kg to P388 leukemia model; 0/10; format: functional
Mus musculus [2] = experiment: Weight change in g when a dose of 10 mg/kg administered intraperitoneally B16 melanoma infected mice; format: functional; conditions: route intraperitoneal
How it was run: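 Hybrid BDF1 mice were inoculated ip at D0 with 0.5 mL of B16 melanoma homogenate (1 g tumor in 10 mL physiological serum). Drug was given ip daily on days 1-9, with cis-platinum 0.5 mg/kg as positive control on the same schedule.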

Mus musculus [3] = experiment: Survivors at day 30 when a dose of 100 mg/kg administered intravenously to P388 leukemia mice model; 1/10; format: functional; conditions: route intravenous
How it was run: (§1)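 P388 leukaemia in CDF1 hybrid mice, 10 per group. At D0, 10^6 viable cells were inoculated ip, followed by a single iv dose on D1. Weight change, median survival day, T/C (treated/control median survival × 100) and survivors at D30 were recorded.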

Mus musculus [4] = experiment: Survivors at day D30 when a dose of 20 mg/kg administered intravenously to L1210 leukemia mice model; 0/10; format: functional; conditions: route intravenous
Mus musculus [5] = experiment: Median survival day in P388 leukemia mice model when a dose of 100 mg/kg administered intravenously; format: functional; conditions: route intravenous; how it was run: as §1
Mus musculus [6] = experiment: Antitumor activity against C38 adenocarcinoma cells at a dose of 50 mg/kg administered intravenously to mice; tumor volume at D32 (T/C); format: functional, MC-38; conditions: route intravenous
How it was run: (§2)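 Hybrid BD F1 mice, 10 per group, were implanted sc with a standard 3-mm3 C38 colon adenocarcinoma fragment. Drugs were given iv at the stated doses on D1 or on D2 + D9. Read-out was tumor size in treated versus control mice (T/C) at the day stated.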

Mus musculus [7] = experiment: Survivors at day 30 when a dose of 20 mg/kg to P388 leukemia model; 0/10; format: functional
Mus musculus [8] = experiment: Antitumor activity against P388 leukemia in mice at a dose of 1.25 mg/kg administered intraperitoneally for 5 days; format: functional; conditions: route intraperitoneal
How it was run: (§3)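 CDF1 hybrid male or female mice, 10 per group, were inoculated ip with 10^6 viable P388 cells on day 0. Drugs in distilled water were given ip (0.1 mL/10 g body weight) daily D1-5. Vehicle, 5-fluorouracil and BD 84 were given the same way. T/C = median survival day of treated / controls × 100; T/C > 128% was significant; cures counted at D60.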

Mus musculus [9] = experiment: Survivors at day 60 when a dose of 2.5 mg/kg to B16 melanoma infected mice; 0/10; format: functional
Mus musculus [10] = experiment: Antitumor activity against P388 leukemia in mice at a dose of 15 mg/kg administered intraperitoneally for 5 days; format: functional; conditions: route intraperitoneal; how it was run: as §3
Mus musculus [11] = experiment: Survivors at day D32 when a dose of 50 mg/kg administered intravenously to mice (C38 adenocarcinoma cell lines) when tested in 10 mice; format: functional; conditions: route intravenous
How it was run: (§4)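 Hybrid BDF1 mice, 10 per test, were implanted sc with a standard 3-mm³ fragment of C38 colon adenocarcinoma. Drug was given iv either on D1 alone or on D2 and D9. Animals were followed per NCI (Geran) protocol.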

Mus musculus [12] = experiment: […] in C38 adenocarcinoma cell line when a dose of 50 mg/kg administered intravenously in mice; format: functional, MC-38; conditions: route intravenous
How it was run: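 C38 colon adenocarcinoma in hybrid BD F1 mice, 10 per test. A standard 3-mm³ tumour fragment was implanted sc. Drugs were given iv at the stated doses on D1 or on D2 + D9, following the Geran et al. NCI protocol.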

Mus musculus [13] = experiment: Antitumor activity against C38 adenocarcinoma model at a dose of 25 mg/kg administered intravenously in mice; tumor volume at D38 (T/C); format: functional; conditions: route intravenous; how it was run: as §2
Mus musculus [14] = experiment: Survivors at day 60 when a dose of 2.5 mg/kg to B16 melanoma infected when tested in 10 mice; format: functional
Mus musculus [15] = experiment: Median survival day of B16 melanoma infected mice, when a dose of 10 mg/kg administered intraperitoneally; format: functional; conditions: route intraperitoneal
How it was run: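 B16 melanoma in hybrid BD F1 mice. At D0 each mouse was inoculated ip with 0.5 mL of homogenate made from 1 g of tumour in 10 mL of physiological serum. Compounds were given ip daily at the stated doses for 9 days (D1-9), with cis-platinum 0.5 mg/kg under the same schedule as positive control.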

Mus musculus [16] = experiment: Survivors at day 60 when a dose of 10 mg/kg to B16 melanoma infected when tested in 10 mice; format: functional
Mus musculus [17] = experiment: Median survival day of B16 melanoma infected mice, when a dose of 1.25 mg/kg administered intraperitoneally; conditions: route intraperitoneal
Mus musculus [18] = experiment: Median survival day of L1210 (iv) to L1210 leukemia model when a dose of 20 mg/kg administered intravenously to mice; format: functional
How it was run: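 L1210 leukaemia in CDF1 hybrid male or female mice, 10 per group. At D0, 10^5 viable cells were inoculated ip, followed by a single iv dose on D1. Median survival day was recorded, and T/C was calculated as treated/control median survival × 100.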

Mus musculus [19] = experiment: Antitumor activity against L1210 cells at a dose of 20 mg/kg administered intravenously to mice; format: functional; conditions: route intravenous
How it was run: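 P388 (10^6 cells) or L1210 (10^5 cells) leukemia was inoculated ip in mice at D0, followed by a single iv drug treatment on D1. Weight change was recorded. T/C % = median survival day of treated / controls × 100; survivors noted at D30; 10-15 mice per group.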

Mus musculus [20] = experiment: Antitumor activity against P388 leukemia in intraperitoneally for 5 days; format: functional; how it was run: as §3
Mus musculus [21] = experiment: Antitumor activity against C38 adenocarcinoma cells at a dose of 50 mg/kg administered intravenously on D1 to mice; tumor volume at D38 (T/C); format: functional, MC-38; conditions: route intravenous; how it was run: as §2
Mus musculus [22] = experiment: Survivors at day D30 when a dose of 20 mg/kg administered intravenously to L1210 leukemia mice model; format: functional; conditions: route intravenous
Mus musculus [23] = experiment: Weight change in g when a dose of 5 mg/kg administered intraperitoneally to P388 leukemia infected mice; format: functional; conditions: route intraperitoneal
How it was run: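 P388 model with a single ip dose. Mice (10 per group) were inoculated ip at D0 with 10^6 P388 cells and given one ip drug dose at D1. Body-weight change (g), median survival day, T/C and survivors at D30 were recorded.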

Mus musculus [24] = experiment: Antitumor activity against C38 adenocarcinoma cells at a dose of 50 mg/kg administered intravenously in mice; tumor volume at D38 (T/C); format: functional, MC-38; conditions: route intravenous; how it was run: as §2
Mus musculus [25] = experiment: Survivors at day D38 when a dose of 50 mg/kg administered intravenously to C38 adenocarcinoma mice model on D1 when tested in 10 mice; format: functional; conditions: route intravenous; how it was run: as §4
Mus musculus [26] = experiment: Median survival day in P388 cell line when a dose of 20 mg/kg administered intraperitoneally to mice; format: functional; conditions: route intraperitoneal
How it was run: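 P388 leukaemia in CDF1 hybrid mice, 10 per group. At D0, 10^6 viable cells were inoculated ip, followed by a single ip dose of drug in distilled water on D1. Weight change, median survival day, T/C (treated/control median survival × 100) and survivors at D30 were recorded. Controls were 20 mice.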

Mus musculus [27] = experiment: Antitumor activity against P388 cells at a dose of 20 mg/kg administered intraperitoneally to mice; format: functional; conditions: route intraperitoneal
Mus musculus [28] = experiment: Weight change in g when a dose of 20 mg/kg (iv) to L1210 leukemia mice model; format: functional
How it was run: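 Mice received 10^5 L1210 leukemia cells ip at D0, then a single iv drug dose at D1. Read-outs were weight change (g), median survival day, T/C % and survivors at D30.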

CCN(CC)CCCNc1ncc(C)c2c1c1cc(O)ccc1n2C
Survivors (Mus musculus [1]): 0 | Weight change (Mus musculus [2]): -1 g | Survivors (Mus musculus [3]): 1 | Survivors (Mus musculus [4]): 0 | Median survival day (Mus musculus [5]): 24.3 | Tumor volume (Mus musculus [6]): 18%

CCN(CC)CCCNc1[nH]cc(C)c2nc3ccc(O)cc3c1-2
Survivors (Mus musculus [7]): 0 | T/C (Mus musculus [8]): 153% | Survivors (Mus musculus [9]): 0 | T/C (Mus musculus [10]): 208%

Cc1cnc(NCCCN(C)C)c2c3cc(O)ccc3n(C)c12
Survivors (Mus musculus [11]): 10 | Median tumoral volume (Mus musculus [12]): 0 cm*3 | Tumor volume (Mus musculus [13]): 0% | Survivors (Mus musculus [14]): 0 | Median survival day (Mus musculus [15]): 11.75 | Survivors (Mus musculus [16]): 0 | Median survival day (Mus musculus [17]): 29.75 | Median survival day (Mus musculus [18]): 14 | T/C (Mus musculus [19]): 157% | T/C (Mus musculus [20]): Toxic | Tumor volume (Mus musculus [21]): 30% | Survivors (Mus musculus [22]): 0 | Weight change (Mus musculus [23]): -1.2 g | Tumor volume (Mus musculus [24]): 0% | Survivors (Mus musculus [25]): 10 | Median survival day (Mus musculus [26]): 18.75 | T/C (Mus musculus [27]): 164% | Weight change (Mus musculus [28]): -1.1 g
